The list is not random: actives were taken first. Their share in the collection is about 4.9%.
NF-kB neuron act = activators of NF-kB expression in neurons, primary screen, cell-based, HTS; human neuronal cells, NF-kB reporter expression; active compounds read high; fold change at 12.5 µM; 190,000 compounds, 1.6% hits; in the data active = fold change above about 3.3
STAT1 act = STAT1 signaling activators, primary screen, cell-based, HTS, luciferase reporter; NIH 3T3 STAT1-luciferase reporter, IFN-gamma, luminescence; 100% = IFN-gamma alone, no compound; activation (% of control), % at 5.5 µM; 200,000 compounds, 2.6% hits; AID 932, 2007;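 active = activation above the screen-wide mean activation plus 3 SD, cut at about 130% in these data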;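 also: raw ratio to IFN-gamma control signal so 100% means no change and 0% no light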
STAT1 inh = STAT1 signaling inhibitors, primary screen, cell-based, HTS, luciferase reporter; NIH 3T3 STAT1-luciferase reporter, IFN-gamma, luminescence; AID 920, 2007; 200,000 compounds, 0.35% hits; inhibition, % at 5.5 µM;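 active = inhibition above a set limit, the mean inhibition across all tested compounds plus 3 SD, cut at about 34% in these data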;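 also: 0% = IFN-gamma with DMSO and 100% = IFN-gamma with 300 µM nifuroxazide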
STAT3 inh = IL-6 driven STAT3 reporter inhibitors, primary screen, U3A cells, luciferase, luminescence, MLSCN library; IL-6 STAT3-luciferase reporter; host cell line lacks STAT1; inhibition, % at 5.5 µM; 190,000 compounds, 0.89% hits;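 active = inhibition above the mean inhibition across all screened compounds plus 3 SD, cut at about 44% in these data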;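 also: 0% = DMSO only wells and 100% = 100 µM nifuroxazide control wells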
STAT3 activator = IL-6 driven STAT3 reporter potentiators, primary screen, U3A cells, luciferase, luminescence, MLSCN library; activation (% of control), % at 5.6 µM; IL-6 STAT3-luciferase reporter; 100% = signal with IL-6 EC80 alone; AID 871, 2007; 190,000 compounds, 0.91% hits;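 active = activation above the screen-wide mean of compound activation plus 3 SD, cut at about 130% in these data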;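 also: 0% = background luminescence of wells with medium and substrate only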
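Assay system – human STAT1-deficient U3A cells with stable STAT3-luciferase reporter · Also added – IL-6 (33 ng/mL) · Schedule – compound 1 h, then IL-6 6 h at 37 °C · Technique – reporter luminescence signal · Evaluation – % activation versus median of IL-6-stimulated wells · Benchmarks – IL-6-only wells as 100% reference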
APP 5'UTR act = activators of APP 5'UTR luciferase reporter, primary screen, SH-SY5Y cells; activation, % at 2 µM; AID 1276, 2008; SH-SY5Y APP 5'UTR luciferase reporter, luminescence; zero percent = DMSO vehicle wells; 190,000 compounds, 1% hits;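 active = activation above a set limit, based on mean plus 3 SD of controls, cut at about 140% in these data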
STAT1 activ conf = STAT1 signaling activators, confirmation, cell-based, HTS, luciferase reporter; shares compounds with STAT1 act; NIH 3T3 STAT1-luciferase reporter, IFN-gamma potentiation, luminescence; 100% = IFN-gamma EC80 alone, no compound; activation (% of control), % at 5.7 µM; 1,200 compounds, 97% hits;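 active = activation above a set limit carried over from the earlier primary STAT1 screen, cut at about 140% in these data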;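 also: simple ratio to median IFN-gamma plus DMSO wells so 0% means no light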
NFkB act STAT1ct = NF-kB reporter activators, TNF-alpha stimulated, counter-screen for STAT1 activator project, cell-based, HEK293T, luciferase luminescence. shares compounds with STAT1 act. 100% = TNF-alpha with vehicle only. activation (% of control), % at 5.7 µM. 1,200 compounds, 43% hits. AID 1306, 2008;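 active = activation above the mean of solvent-only control wells plus 3 SD, set per campaign, cut at about 130% in these data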;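 also: TNF-alpha given at a submaximal dose yielding about 80% of full reporter signal; values are well signal over median control so 100% means no change and 0% no light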
STAT3 act 2 = STAT3 reporter activation by STAT1 hits, confirmation, counter-screen for STAT1 activator project, U3A cells, luciferase, luminescence | shares compounds with STAT1 act | activation (% of control), % at 5.7 µM | 1,200 compounds, 46% hits | IL-6; cells lack STAT1; 100 = IL-6 alone, no compound effect;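 active = activation above the solvent-only control well mean plus 3 SD, set per plate batch, cut at about 110% in these data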;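 also: 0% = no luminescence and 100% = median IL-6 plus DMSO wells; higher means more STAT3 reporter activation so hits are non-selective activators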
* marks the source's active call; other numbers are inactive results; . = no result given.

SMILES | NF-kB neuron act | STAT1 act | STAT1 inh | STAT3 inh | STAT3 activator | APP 5'UTR act | STAT1 activ conf | NFkB act STAT1ct | STAT3 act 2
Cc1[nH]n(-c2ccccc2)c(=O)c1C=NCc1ccco1 | 3.8* | 157* | -63 | -1 | 102 | 50 | 186* | 133 | 118*
CC(=O)/C=C(\C)Nc1ccc(-c2cnc(-c3ccccc3)o2)cc1 | 4.8* | 180* | -88 | 24 | 86 | 99 | 186* | 109 | 94
COc1ccc2c(c1)CCC/C2=N\NC(=O)c1ccoc1C | 1.7 | 151* | -57 | -13 | 110 | 108 | 129* | 117 | 100
CC(=O)Nc1ccc2c(c1)C(=O)c1ccccc1C2=O | 3.9* | 156* | -63 | 6 | 101 | 186* | 203* | 139* | 106
COC(=O)c1ccc(N=NNc2cccc(Br)c2)cc1 | 3.3* | 152* | -58 | -19 | 114 | 61 | 224* | 134* | 129*
O=c1[nH]cnc2scc(-c3ccc(-c4ccccc4)cc3)c12 | 2.3 | 159* | -60 | 33 | 72 | 38 | 214* | 113 | 90
Nc1nc(-c2ccccc2)c(C(=O)Nc2ccccc2)s1 | 1.1 | 94 | 8 | 1 | 103 | -13 | . | . | .
CCC(C)(C)C1CCC(=NNC(=S)Nc2cccnc2)CC1 (stereo not drawn) | 0.86 | 107 | -8 | 0 | 102 | 17 | . | . | .
COc1ccc(N(C(=O)Cc2cccs2)C(C(=O)NC2CCCCC2)c2cccn2C)cc1OC (stereo not drawn) | 0.79 | 96 | 1 | 4 | 99 | -19 | . | . | .
COCCn1c(N)c(N(Cc2ccccc2)C(=O)C2CCCC2)c(=O)[nH]c1=O | 1.2 | 97 | 2 | -8 | 108 | 2 | . | . | .
Cc1cc(C(=O)N/N=C/c2ccc3c(c2)OCO3)c(C)o1 | 1.7 | 113 | -16 | 5 | 99 | 21 | . | . | .
Cn1cc(-c2nnc(-c3ccccc3)o2)c2ccccc21 | 5.2* | 159* | -65 | -16 | 116 | 130 | 258* | 118 | 130*
Nc1ccc(-c2nc3ccc([N+](=O)[O-])cc3[nH]2)cc1 | 7.1* | 182* | -92 | 5 | 94 | 72 | 233* | 147* | 120*
O=C(NCCCO)c1nc2ccccc2s1 | 1 | 108 | -9 | -5 | 108 | -5 | . | . | .
CC12CS(=O)(=O)CC1SC(=S)N2Cc1ccccc1 (stereo not drawn) | 1.4 | 105 | -6 | 14 | 98 | -4 | . | . | .
Cc1ccccc1/C=N/NC(=O)c1sccc1C | 5* | 163* | -71 | 16 | 89 | 70 | 205* | 134* | 107
Cc1cnc(NC(=O)COc2ccccc2)s1 | 4.3* | 166* | -72 | 26 | 82 | 168* | 179* | 130 | 101
COc1ccc(/C=C/CN2CCCC(CO)(Cc3cccc(Cl)c3)C2)cc1 (stereo not drawn) | 0.94 | 102 | -4 | 6 | 98 | -7 | . | . | .
Cc1cc(C)c2[nH]c(=O)c(CN(Cc3cccnc3)C(=S)NCCCN(C)C)cc2c1 | 0.79 | 100 | -2 | 10 | 98 | -10 | . | . | .
NS(=O)(=O)c1ccc(N/C=C\C(=O)c2ccc(F)cc2)cc1 | 3.2 | 156* | -61 | 7 | 99 | 126 | 188* | 128 | 115*
C/C(=N\Nc1ccccn1)c1ccc(C(C)C)cc1 | 2.7 | 122 | -24 | 8 | 95 | 17 | . | . | .
NC(=O)c1cc2cc(Cc3ccccc3Cl)ccc2oc1=O | 0.97 | 98 | 0 | 1 | 101 | 2 | . | . | .
CCc1nnc(NC(=O)c2ccc3ccccc3n2)s1 | 3.8* | 153* | -56 | -22 | 127 | 103 | 176* | 120 | 157*
Cc1ccc(CCNC(=O)CNC(=O)c2cccs2)cc1 | 1.4 | 100 | -1 | 10 | 95 | -11 | . | . | .
O=C(CC1NC(=O)NC1=O)Nc1ccc(Cl)cc1 (stereo not drawn) | 1 | 100 | 0 | 2 | 101 | 15 | . | . | .
SMILES | NF-kB neuron act | STAT1 act | STAT1 inh | STAT3 inh | STAT3 activator | APP 5'UTR act | STAT1 activ conf | NFkB act STAT1ct | STAT3 act 2
COc1ccc(CNc2oc(-c3ccccc3)nc2C#N)cc1 | 0.95 | 102 | -2 | 2 | 99 | -6 | . | . | .
CC1=C(C(=O)N2CCOCC2)C(c2cc(C)ccc2C)NC(=S)N1 (stereo not drawn) | 0.97 | 99 | 0 | 0 | 102 | -8 | . | . | .
Cc1cc(C)n2cc(COc3ccc4ccccc4c3)nc2n1 | 8* | 176* | -86 | 15 | 90 | 146* | 214* | 127 | 117*
O=c1cc(-c2ccccc2)[nH]c2ccccc12 | 2.5 | 108 | -9 | -22 | 124 | -93 | . | . | .
COc1ccc(/C=N/OCC(=O)N(Cc2ccc(OC)cc2)c2ccccc2C(=O)O)cc1 | 1.1 | 98 | 2 | 6 | 98 | 0 | . | . | .
C=CCNC(=O)c1cc(-c2ccc(Br)cc2)on1 | 2.5 | 160* | -67 | 20 | 83 | 43 | 171* | 125 | 97
Cc1ccc(Nc2nc(C3CC3)cs2)cc1 | 8.8* | 151* | -54 | 8 | 94 | 239* | 228* | 117 | 94
O=S(=O)(c1ccc(Br)cc1)c1nc(-c2ccco2)oc1NCC1CCCO1 (stereo not drawn) | 1 | 95 | 5 | 0 | 103 | 1 | . | . | .
Cc1cc(C(=O)CN2C(=O)NC(C)(c3ccccc3)C2=O)c(C)n1CC1CCCO1 (stereo not drawn) | 0.64 | 94 | 6 | 3 | 97 | 7 | . | . | .
Nc1c(C(=O)C2CC2)sc2nc3c(cc12)CCC3 | 5.4* | 162* | -69 | 12 | 96 | 120 | 189* | 135* | 108
COc1ccccc1NC(CC(=O)c1ccccc1)C(=O)OCC(=O)c1ccc(F)cc1 (stereo not drawn) | 1.2 | 161* | -69 | 24 | 80 | 89 | 185* | 127 | 102
CCN(C(=O)CSc1cc(C)c2cccc(C)c2n1)C1CCS(=O)(=O)C1 (stereo not drawn) | 1 | 94 | 6 | 1 | 101 | -4 | . | . | .
O=C(CC1NCCNC1=O)Nc1ccc([N+](=O)[O-])cc1 (stereo not drawn) | 0.94 | 106 | -10 | -9 | 112 | 2 | . | . | .
COc1ccc2nc(Nc3nc(C)c(C(C)=O)s3)sc2c1 | 2.6 | 164* | -66 | -8 | 110 | 46 | 180* | 132 | 101
Cc1ccc(NC(=O)CSCC(=O)O)cc1 | 1.1 | 96 | 3 | 2 | 101 | -11 | . | . | .
